MEKK2mut PB1 HTS: signal of MEK5 binding to mutant human MEKK2 PB1 domain; AID 1530; actives 0.35% (n = 290,000); percent response, % at 10 µM; bead flow cytometry, Alexa488-MEK5 binding to MEKK2 mutant; in the data active = percent response above about 24%, passing the limit was not always enough
Efflux pump inh: antifungal efflux pump inhibition, Nile Red retention; S. cerevisiae Candida pump triplex; inhibition, % at 10 µM; actives 0.44% (n = 330,000);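 active = plate passing quality check with inhibition over a set limit, or well fluorescence over plate mean plus 4 SD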;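 note: Nile Red retained in pooled yeast measured as flow cytometry median fluorescence; 0% = buffer negative control and 100% = Enniatin B positive control; higher means more Nile Red kept so more efflux inhibition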
MEKK2 WT-MEK5: raises or lowers MEK5 binding to wildtype human MEKK2 PB1 domain. bead flow cytometry, Alexa488-MEK5 binding to MEKK2 WT; actives lie on both sides. binding response (% of control), % at 10 µM. actives 1.1% (n = 290,000). AID 1531; in the data active = binding response below about 67% or above about 130%
MEKK3 PB1 HTS: MEKK3-MEK5 PB1 interaction, increase or decrease; bead-based flow cytometry, Alexa488-MEK5 binding to MEKK3; actives lie on both sides; 0 = blocked by unlabeled MEK5, 100 = vehicle; binding response (% of control), % at 10 µM; actives 1.4% (n = 290,000); AID 1529;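 active = binding response more than 3 SD above or below the average of its plate-row segment, actives on both sides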;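 note: Alexa488 bead fluorescence after subtracting the streptavidin-only scavenger bead signal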
Target sequence (Q99759 whole entry, looked up): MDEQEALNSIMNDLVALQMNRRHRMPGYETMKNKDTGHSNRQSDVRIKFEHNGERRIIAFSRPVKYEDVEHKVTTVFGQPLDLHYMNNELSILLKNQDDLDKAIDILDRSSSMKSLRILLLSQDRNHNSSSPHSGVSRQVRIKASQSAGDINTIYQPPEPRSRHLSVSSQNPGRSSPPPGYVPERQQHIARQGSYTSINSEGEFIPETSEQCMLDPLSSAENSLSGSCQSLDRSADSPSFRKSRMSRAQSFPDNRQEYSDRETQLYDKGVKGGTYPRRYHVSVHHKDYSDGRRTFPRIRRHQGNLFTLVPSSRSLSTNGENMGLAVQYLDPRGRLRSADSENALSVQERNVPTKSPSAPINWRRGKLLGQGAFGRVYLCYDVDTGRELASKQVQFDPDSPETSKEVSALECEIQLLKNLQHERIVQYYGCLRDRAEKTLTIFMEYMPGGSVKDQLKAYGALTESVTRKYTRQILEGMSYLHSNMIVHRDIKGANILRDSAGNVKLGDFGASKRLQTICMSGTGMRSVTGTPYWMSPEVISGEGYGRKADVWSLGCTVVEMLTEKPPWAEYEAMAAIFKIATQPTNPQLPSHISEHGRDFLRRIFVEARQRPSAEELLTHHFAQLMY
ABCB1 block: human ABCB1 inhibition, ABCG2 as counter-screen; AID 1326; actives 0.067% (n = 190,000); P08183; CCRF-Adr cells, JC-1 efflux, flow cytometry; inhibition, % at 6.6 µM; in the data active = inhibition above about 40%;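 note: 0% = vehicle and 100% = reference inhibitor; higher value means more JC-1 retained so stronger ABCB1 efflux block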
ABCG2 inh: human ABCG2 inhibition, ABCB1 as counter-screen; Q9UNQ0; IgMXP3 cells, JC-1 efflux, flow cytometry; inhibition, % at 6.6 µM; actives 0.1% (n = 190,000); AID 1325;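 active = inhibition above 80%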;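 note: 0% = DMSO and 100% = nicardipine control wells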
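Test system: IgMXP3 (ABCG2) plus far-red-tagged CCRF-Adr (ABCB1) cells. Reagent: JC-1 dye as substrate. Timing: 10 min exposure at 25 °C with rotation, no wash. Measured by: flow cytometric JC-1 green MFI at 530 nm. Read-out: percent efflux inhibition, scaled nicardipine 100% to DMSO 0%. Control set: nicardipine and DMSO wells.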
The depositor's hits bear a star; / = no result given; + = active, no number; [ ] = dose if it differs, or a comment. Rows were chosen to be rich in hits. Some 2.5% of all compounds tested hit in one or more screens of this group.

SMILES	MEKK2mut PB1 HTS	Efflux pump inh	MEKK2 WT-MEK5	MEKK3 PB1 HTS	ABCB1 block	ABCG2 inh
COc1ccc(-c2cccc(C3CC=CC4C3C(=O)N(Cc3ccccc3)C4c3ccc(OC)c(Cl)c3)c2)cc1 (stereo not drawn)	1	0	92	96	/	/
COc1cc(C(=O)OCC(=O)NC2CCCCCC2)ccc1OCC(C)C	/	0	/	/	/	/
O=C1c2ccccc2N2C(=O)c3ccccc3[C@H]2N1c1ccccc1	16	0	105	107	1	2
Cc1cccc(-n2c(O)c(C=NCc3ccccn3)c3ccccc3c2=O)c1	1	0	107	123	4	18
COc1ccc(-c2nc3ccccc3c(=O)n2CCCn2ccnc2)cc1	2	0	96	98	1	10
Cc1cccc(NC(=O)CSc2nc(C)c(Cc3ccccc3)c(=O)[nH]2)c1	/	0	/	/	0	0
O=C(COC(=O)c1ccccc1Br)Nc1ccccc1F	-4	0	96	104	0	4
CCC1CCCCN1CCCNC(=O)c1cc2c(=O)oc3ccc(C)cc3c2s1 (stereo not drawn)	14	0	153*	102	/	/
CC(NC(=O)c1ccc(OC2CCN(Cc3ccccn3)CC2)cc1)c1nccs1 (stereo not drawn)	11	-1	109	107	/	/
CC(=O)Cn1cnc2c(cnn2-c2ccc(C)c(C)c2)c1=O	1	0	103	99	/	/
Cc1cc(-n2cnc(-c3cn[nH]c3C)n2)no1	-9	0	89	94	/	/
CC1CC(C)CN(CCCNC(=O)C2CCN(c3nnc(-n4cccc4)s3)CC2)C1 (stereo not drawn)	20	0	155*	100	/	/
CCCCN(CC)CCCNC(=S)Nc1ccc2nc(N3CCN(CC)CC3)cc(C)c2c1	16	0	138*	115	1	1
Cc1ccc(-c2ccc(/C=C(\C#N)C(=O)Nc3cc(C)nn3-c3ccccc3)o2)cc1	0	1.5*	77	91	0	-1
COC(=O)CCC(=O)Nc1cccc([N+](=O)[O-])c1	-2	0	90	91	0	1
CC1CCCC(NCC(O)COC(c2ccc(F)cc2)c2ccc(F)cc2)C1C (stereo not drawn)	7	0	143*	101	0	0
C=CC[C@@H]1C=C(C)C[C@H](C)C[C@H](OC)[C@H]2O[C@@](O)(C(=O)C(=O)N3CCCC[C@H]3C(=O)O[C@H](/C(C)=C/[C@@H]3CC[C@@H](O)[C@H](OC)C3)[C@H](C)[C@@H](O)CC1=O)[C@H](C)C[C@@H]2OC	3	1.1*	106	106	/	/
CN(C)c1ccc(C2N(c3ccc(F)cc3)C(=O)C3CCCN32)cc1 (stereo not drawn)	19	0	18*	92	-1	-2
COc1cc(OC)cc(C(=O)Nc2nc(-c3ccccc3)c(-c3ccccc3)o2)c1	2	0	108	154*	1	5
O=C(NCCCN1CCN(Cc2ccccc2)CC1)C1CCN(c2nnc(-n3cccc3)s2)CC1	56*	0	197*	111	1	4
CCOc1ccc(N2C(=O)C3C(c4ccccc4F)NN(C(=O)c4ccc(C)cc4)C3C2=O)cc1 (stereo not drawn)	-2	0	102	109	4	5
CCN1/C(=C/C=C/c2oc3ccc(-c4ccccc4)cc3[n+]2CC)Oc2ccc(-c3ccccc3)cc21	/	+	/	/	+	/
COC(=O)Cn1c2ccc(F)cc2c2nc(C)sc21	-5	0	92	96	0	0
C=CCN1C=C2C(=O)C(C)(OC(=O)CCC(=O)OC)C(=O)C(Br)=C2C=C1c1ccc(OC)cc1 (stereo not drawn)	-1	0	-3.0*	80	/	/
CCN(CC)CCN(C(=O)CN1C(=O)c2ccccc2C1=O)c1nc2cc3c(cc2s1)OCO3	14	-3	122	105	/	/
COc1ccc(N2C(=O)C(OC(C)=O)C2c2ccc(C)cc2)cc1 (stereo not drawn)	0	0	100	99	1	5
O=C(O)C(Cc1ccc(Cl)cc1)NS(=O)(=O)c1ccc(Cl)cc1 (stereo not drawn)	-1	0	100	100	/	/
Cc1cc2c(NCc3ccccc3)ncnc2s1	5	0	106	102	/	/
Cn1ccc(NC(=O)c2ccc(Cl)cc2Cl)n1	/	0	/	/	/	/
CCS(=O)(=O)CCn1c([N+](=O)[O-])cnc1C	-3	0	-9.0*	84	0	-1

High-throughput results deposited in PubChem BioAssay by NMMLSC.
